Reference: ChEMBL document CHEMBL3526154, “Metabolism, pharmacokinetics, tissue distribution, and stability studies of the prodrug analog of an anti-hepatitis B virus dinucleoside phosphorothioate” (Drug Metab Dispos, 2012)

How the values were obtained:
Conditions in all cases: in vivo; call rule not given here
Rattus norvegicus [1] = assay: Drug recovery in female Sprague-Dawley rat at 10 mg/kg, iv administered as bolus dose measured after 24 hrs by liquid scintillation counting analysis; assay type: ADME, organism-based; design: dose 10 mg/kg, route intravenous
How it was run: (§1)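 Rats got a single i.v. bolus or oral gavage dose of [³⁵S]-prodrug at 5 ml/kg over a 24 h study. Radioactivity in blood, tissues, carcass, urine and feces measured by liquid scintillation counting. Total recovery given as % of administered dose at 24 h.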

Rattus norvegicus [2] = assay: Drug recovery in male Sprague-Dawley rat at 10 mg/kg, po administered as single dose measured after 24 hrs by liquid scintillation counting analysis; assay type: ADME, organism-based; design: dose 10 mg/kg, route oral; how it was run: as §1
[3] = Drug excretion in male Sprague-Dawley rat urine at 10 mg/kg, iv administered as bolus dose measured at 4 to 24 hrs post-dose by liquid scintillation counting analysis; assay type: ADME, organism-based; design: dose 10 mg/kg, route intravenous
How it was run: (§2)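 Single [³⁵S]-prodrug dose to rats, i.v. tail-vein bolus (PEG 400/saline vehicle) or oral gavage (citric acid buffer pH 2.5), 5 ml/kg. Urine and feces collected ~1, 4 and 24 h postdose. Radioactivity counted by liquid scintillation and expressed as % of administered dose. Mean and S.D. from nine rats per sex.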

[4] = Drug excretion in male Sprague-Dawley rat urine at 10 mg/kg, iv administered as bolus dose measured at 0 to 24 hrs post-dose by liquid scintillation counting analysis; assay type: ADME, organism-based; design: dose 10 mg/kg, route intravenous; how it was run: as §2
[5] = Drug excretion in female Sprague-Dawley rat urine at 10 mg/kg, iv administered as bolus dose measured at 0 to 24 hrs post-dose by liquid scintillation counting analysis; assay type: ADME, organism-based; design: dose 10 mg/kg, route intravenous; how it was run: as §2
[6] = Drug excretion in female Sprague-Dawley rat urine at 10 mg/kg, po administered as single dose measured at 0 to 1 hr post-dose by liquid scintillation counting analysis; assay type: ADME, organism-based; design: dose 10 mg/kg, route oral; how it was run: as §2
[7] = Drug excretion in female Sprague-Dawley rat urine at 10 mg/kg, po administered as single dose measured at 1 to 4 hrs post-dose by liquid scintillation counting analysis; assay type: ADME, organism-based; design: dose 10 mg/kg, route oral; how it was run: as §2
[8] = Drug excretion in female Sprague-Dawley rat urine at 10 mg/kg, po administered as single dose measured at 4 to 24 hrs post-dose by liquid scintillation counting analysis; assay type: ADME, organism-based; design: dose 10 mg/kg, route oral; how it was run: as §2
[9] = Drug excretion in female Sprague-Dawley rat urine at 10 mg/kg, po administered as single dose measured at 0 to 24 hrs post-dose by liquid scintillation counting analysis; assay type: ADME, organism-based; design: dose 10 mg/kg, route oral; how it was run: as §2
[10] = Drug excretion in male Sprague-Dawley rat feces at 10 mg/kg, iv administered as bolus dose measured at 0 to 24 hrs post-dose by liquid scintillation counting analysis; assay type: ADME, organism-based; design: dose 10 mg/kg, route intravenous; how it was run: as §2
Rattus norvegicus [11] = assay: Terminal half life in female Sprague-Dawley rat at 10 mg/kg, iv administered as bolus dose by liquid scintillation counting analysis; assay type: ADME, organism-based; design: dose 10 mg/kg, route intravenous
How it was run: (§3)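 Radioactivity in plasma from rats given a single [35S]-labelled dose, iv (tail vein, 25% PEG 400/75% saline) or oral gavage (0.05 M citric acid, pH 2.5), sampled at 1, 4 and 24 h, measured by liquid scintillation as µg-Eq/ml. Elimination t1/2 and Tmax were derived by noncompartmental analysis with sparse sampling, from nine male and nine female rats.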

Rattus norvegicus [12] = assay: Cmax in female Sprague-Dawley rat at 10 mg/kg, iv administered as bolus dose by liquid scintillation counting analysis; assay type: ADME, organism-based; design: dose 10 mg/kg, route intravenous
How it was run: (§4)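 Single dose of [³⁵S]-labelled prodrug to rats, i.v. tail-vein bolus in 25% PEG 400/75% saline or oral gavage in 0.05 M citric acid buffer pH 2.5, 5 ml/kg. Retro-orbital blood into EDTA at 1, 4 or 24 h; plasma by centrifugation. Radioactivity by liquid scintillation counting as µg-Eq/ml. Noncompartmental sparse-sampling analysis gives Cmax and AUC; nine rats per sex.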

Rattus norvegicus [13] = assay: AUC in male Sprague-Dawley rat at 10 mg/kg, iv administered as bolus dose by liquid scintillation counting analysis; assay type: ADME, organism-based, Plasma; design: dose 10 mg/kg, route intravenous; how it was run: as §4
Rattus norvegicus [14] = assay: AUC in female Sprague-Dawley rat at 10 mg/kg, iv administered as bolus dose by liquid scintillation counting analysis; assay type: ADME, organism-based, Plasma; design: dose 10 mg/kg, route intravenous; how it was run: as §4
Rattus norvegicus [15] = assay: Tmax in male Sprague-Dawley rat at 10 mg/kg, po administered as single dose by liquid scintillation counting analysis; assay type: ADME, organism-based; design: dose 10 mg/kg, route oral; how it was run: as §3
[16] = Drug excretion in female Sprague-Dawley rat feces at 10 mg/kg, iv administered as bolus dose measured at 4 to 24 hrs post-dose by liquid scintillation counting analysis; assay type: ADME, organism-based; design: dose 10 mg/kg, route intravenous; how it was run: as §2
[17] = Drug excretion in male Sprague-Dawley rat feces at 10 mg/kg, po administered as single dose measured at 4 to 24 hrs post-dose by liquid scintillation counting analysis; assay type: ADME, organism-based; design: dose 10 mg/kg, route oral; how it was run: as §2
Kidney [18] = assay: Drug uptake in Sprague-Dawley rat kidney at 10 mg/kg, iv administered as bolus dose measured at 1 to 24 hrs post-dose by liquid scintillation counting analysis; assay type: ADME, organism-based; design: dose 10 mg/kg, route intravenous
How it was run: (§5)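 Single i.v. tail-vein bolus or oral gavage of [³⁵S]-prodrug to rats, 5 ml/kg. Euthanised by i.p. pentobarbital overdose at 1, 4 or 24 h. Retro-orbital blood collected; liver, lung, kidney, heart, brain and spleen frozen. Tissues homogenised, solubilised and counted by liquid scintillation. Radioactivity given as µg-Eq/g and % of dose.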

Liver = assay: Drug uptake in Sprague-Dawley rat liver at 10 mg/kg, po administered as single dose measured at 4 hrs post-dose by liquid scintillation counting analysis; assay type: ADME, organism-based; design: dose 10 mg/kg, route oral
How it was run: (§6)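 [35S]-labelled prodrug given once to rats, iv bolus via tail vein (25% PEG 400/75% saline) or oral gavage (0.05 M citric acid buffer, pH 2.5), 5 ml/kg. Rats euthanised at 1, 4 or 24 h. Liver, lung, kidney, heart, brain, spleen, tail and retro-orbital plasma were collected. Samples were homogenised and solubilised, and radioactivity was counted by liquid scintillation. Values are µg-equivalent/ml or g and % of dose.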

Blood = assay: Drug uptake in Sprague-Dawley rat blood at 10 mg/kg, po administered as single dose measured at 4 hrs post-dose by liquid scintillation counting analysis; assay type: ADME, organism-based; design: dose 10 mg/kg, route oral; how it was run: as §5
Kidney [19] = assay: Drug uptake in Sprague-Dawley rat kidney at 10 mg/kg, po administered as single dose measured at 4 hrs post-dose by liquid scintillation counting analysis; assay type: ADME, organism-based; design: dose 10 mg/kg, route oral; how it was run: as §6
Lung = assay: Drug uptake in Sprague-Dawley rat lung at 10 mg/kg, po administered as single dose measured at 4 hrs post-dose by liquid scintillation counting analysis; assay type: ADME, organism-based; design: dose 10 mg/kg, route oral; how it was run: as §6
Rattus norvegicus [20] = assay: Terminal half life in male Sprague-Dawley rat at 10 mg/kg, iv administered as bolus dose by liquid scintillation counting analysis; assay type: ADME, organism-based; design: dose 10 mg/kg, route intravenous; how it was run: as §3
Spleen = assay: Drug uptake in Sprague-Dawley rat spleen at 10 mg/kg, iv administered as bolus dose measured at 1 to 24 hrs post-dose by liquid scintillation counting analysis; assay type: ADME, organism-based; design: dose 10 mg/kg, route intravenous; how it was run: as §6
Brain = assay: Drug uptake in Sprague-Dawley rat brain at 10 mg/kg, iv administered as bolus dose measured at 1 to 24 hrs post-dose by liquid scintillation counting analysis; assay type: ADME, organism-based; design: dose 10 mg/kg, route intravenous; how it was run: as §5
Rattus norvegicus [21] = assay: Cmax in female Sprague-Dawley rat at 10 mg/kg, po administered as single dose by liquid scintillation counting analysis; assay type: ADME, organism-based; design: dose 10 mg/kg, route oral; how it was run: as §4
Rattus norvegicus [22] = assay: AUC in male Sprague-Dawley rat at 10 mg/kg, po administered as single dose by liquid scintillation counting analysis; assay type: ADME, organism-based, Plasma; design: dose 10 mg/kg, route oral; how it was run: as §4

In the case of `CO[C@@H]1[C@H](OP(=O)(OC[C@H]2O[C@@H](n3cnc4c(N)ncnc43)C[C@@H]2O)[35S]COC(=O)OC(C)C)[C@@H](CO)O[C@H]1n1ccc(=O)[nH]c1=O` (some centres not stated), the Drug recovery (Rattus norvegicus [1]) is reported as 84.9%, the Drug recovery (Rattus norvegicus [2]) is reported as 83% and the Drug excretion [3] is reported as 29.6%. The Drug excretion [4] was 56.15%, the Drug excretion [5] was 58.94% and the Drug excretion [6] was 0.16%. It also gave a Drug excretion [7] of 2.04%, a Drug excretion [8] of 34.78% and a Drug excretion [9] of 36.88%. The Drug excretion [10] was 16.9%, the “beta t1/2” value (Rattus norvegicus [11]) was 9 h and the Cmax (Rattus norvegicus [12]) was 4.49 ugequiv/ml. For the same compound, the AUC (Rattus norvegicus [13]) was 53.58 ugequiv.h/ml, the AUC (Rattus norvegicus [14]) was 35.21 ugequiv.h/ml and the Tmax (Rattus norvegicus [15]) was 4 h. The Drug excretion [16] was 9.44%, the Drug excretion [17] was 35.71% and the Drug uptake (Kidney [18]) was “Active”. The Drug uptake (Liver) was “Active”, the Drug uptake (Blood) was “Active” and the Drug uptake (Kidney [19]) was “Active”. The Drug uptake (Lung) was “Active”, the “beta t1/2” value (Rattus norvegicus [20]) was 7.8 h and the Drug uptake (Spleen) was “<= 0.5%”. For the same compound, the Drug uptake (Brain) was “<= 0.5%”, the Cmax (Rattus norvegicus [21]) was 2.5 ugequiv/ml and the AUC (Rattus norvegicus [22]) was 26.86 ugequiv.h/ml.
